These results are taken from ChEMBL document CHEMBL1240462, “Synthesis and pharmacological evaluation of new methyloxiranylmethoxyxanthone analogues” (Eur J Med Chem, 2010).

In general, IC50 refers to the concentration needed to halve the response being measured. Low values mean greater potency in that assay, high ones weaker potency in that assay. One may read the inhibition as how much of the control response was suppressed. High values mean strong suppression, low ones little suppression.

The subject of assay [1] is HeLa. The assay is described as follows: Cytotoxicity against human HeLa cells after 4 days by MTT assay. Type of assay: functional, cell-based. The following applies: 96 h. In outline: (§1)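 Cells seeded at 2-4 × 10^4 per well and attached overnight in medium with 10% FBS, 5% CO₂, 37 °C. Medium replaced on day 1 with graded compound concentrations. On day 4, MTT added (0.5 mg/mL final) for 4 h, formazan dissolved in DMSO, absorbance read at 570 nm. IC50 from four-parameter logistic fit; mean ± SD of three experiments in triplicate.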
In general terms: Formazan colour is commonly taken as a measure of viable cells.

For assay [2], the target named is DNA topoisomerase 2-alpha (Homo sapiens) (UniProt P11388). The assay is described as follows: Inhibition of human topoisomerase 2alpha-mediated relaxation of supercoiled pBR322 DNA at 100 uM after 30 mins by agarose gel electrophoresis.
Chain of DNA topoisomerase 2-alpha (Homo sapiens) (P11388 whole entry): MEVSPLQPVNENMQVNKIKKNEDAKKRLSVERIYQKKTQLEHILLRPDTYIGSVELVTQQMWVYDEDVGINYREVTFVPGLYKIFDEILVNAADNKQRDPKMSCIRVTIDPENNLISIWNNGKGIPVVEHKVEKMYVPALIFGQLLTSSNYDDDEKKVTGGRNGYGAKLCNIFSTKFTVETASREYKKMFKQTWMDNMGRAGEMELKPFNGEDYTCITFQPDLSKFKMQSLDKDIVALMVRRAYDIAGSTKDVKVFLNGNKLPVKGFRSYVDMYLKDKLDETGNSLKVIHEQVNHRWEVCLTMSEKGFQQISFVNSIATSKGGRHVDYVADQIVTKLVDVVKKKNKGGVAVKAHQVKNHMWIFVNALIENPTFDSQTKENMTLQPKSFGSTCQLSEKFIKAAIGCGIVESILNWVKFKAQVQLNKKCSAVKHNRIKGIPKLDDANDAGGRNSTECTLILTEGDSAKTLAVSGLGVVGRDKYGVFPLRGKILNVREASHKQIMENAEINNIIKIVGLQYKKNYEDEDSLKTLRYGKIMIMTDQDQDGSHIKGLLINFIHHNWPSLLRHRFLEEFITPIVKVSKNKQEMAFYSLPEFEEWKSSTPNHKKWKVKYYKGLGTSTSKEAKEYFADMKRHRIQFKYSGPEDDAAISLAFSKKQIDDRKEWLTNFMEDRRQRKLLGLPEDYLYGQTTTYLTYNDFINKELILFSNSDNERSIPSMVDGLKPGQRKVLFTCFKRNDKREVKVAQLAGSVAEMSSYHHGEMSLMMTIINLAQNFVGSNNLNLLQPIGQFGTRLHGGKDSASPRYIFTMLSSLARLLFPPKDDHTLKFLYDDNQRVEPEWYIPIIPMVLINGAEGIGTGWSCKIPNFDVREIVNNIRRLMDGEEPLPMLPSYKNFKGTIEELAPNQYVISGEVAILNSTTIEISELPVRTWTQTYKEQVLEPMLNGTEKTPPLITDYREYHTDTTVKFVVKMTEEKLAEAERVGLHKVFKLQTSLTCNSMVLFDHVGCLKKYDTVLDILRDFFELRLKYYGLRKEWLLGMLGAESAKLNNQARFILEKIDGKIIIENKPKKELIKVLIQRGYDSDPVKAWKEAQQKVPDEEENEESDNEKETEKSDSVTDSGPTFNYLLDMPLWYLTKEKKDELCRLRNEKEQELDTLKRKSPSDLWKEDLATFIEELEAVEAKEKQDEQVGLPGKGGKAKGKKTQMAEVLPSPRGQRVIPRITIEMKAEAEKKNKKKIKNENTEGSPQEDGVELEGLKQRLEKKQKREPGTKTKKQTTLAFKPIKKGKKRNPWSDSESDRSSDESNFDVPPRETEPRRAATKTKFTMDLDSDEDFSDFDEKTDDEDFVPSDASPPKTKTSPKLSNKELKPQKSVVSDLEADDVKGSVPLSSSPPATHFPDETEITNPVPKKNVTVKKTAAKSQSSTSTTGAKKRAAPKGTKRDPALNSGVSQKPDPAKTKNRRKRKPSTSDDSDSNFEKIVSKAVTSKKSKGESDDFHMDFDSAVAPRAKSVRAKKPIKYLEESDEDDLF
Assay [3] concerns HCT-116. The assay is described as follows: Cytotoxicity against human HCT116 cells after 4 days by MTT assay. Type of assay: functional, cell-based. The following applies: HCT-116, 96 h. In short, it runs like this: as §1
Assay [4] relates to DU-145. The assay is described as follows: Cytotoxicity against human DU145 cells after 4 days by MTT assay. Type of assay: functional, cell-based. The following applies: DU-145, 96 h. In outline: as §1
Assay [5] addresses DNA topoisomerase 2-alpha (Homo sapiens) (UniProt P11388). The assay is described as follows: Inhibition of human topoisomerase 2alpha-mediated relaxation of supercoiled pBR322 DNA at 20 uM after 30 mins by agarose gel electrophoresis.
The next assay deals with MDA-MB-231. The assay is described as follows: Cytotoxicity against human MDA-MB-231 cells after 4 days by MTT assay. Type of assay: functional, cell-based. The following applies: MDA-MB-231, 96 h. In short, it runs like this: as §1
For assay [6], the system named is MCF7. The assay is described as follows: Cytotoxicity against human MCF7 cells after 4 days by MTT assay. Type of assay: functional, cell-based. The note with it: MCF7, 96 h. In short, it runs like this:
as §1

Assay [7] relates to MCF7. The assay is described as follows: Ratio of compound IC50 to adriamycin IC50 for human MCF7 cells. Type of assay: functional.
Assay [8] has as its system HeLa. The assay is described as follows: Ratio of compound IC50 to adriamycin IC50 for human HeLa cells. Type of assay: functional.
The subject of assay [9] is HCT-116. The assay is described as follows: Ratio of compound IC50 to adriamycin IC50 for human HCT116 cells. Type of assay: functional.
Assay [10] relates to DU-145. The assay is described as follows: Ratio of compound IC50 to adriamycin IC50 for human DU145 cells. Type of assay: functional.
The subject of the next assay is Nucleic Acid. The assay is described as follows: Binding affinity to Escherichia coli linearized pBR322 DNA at 100 uM after 2 hrs by agarose gel electrophoresis. Type of assay: nucleic-acid assay. In outline: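 DNA cross-linking: 0.5 µg EcoRI-linearized, ethanol-precipitated pBR322 incubated with compound (100 μM) for 2 h at RT in 10 mM Tris-HCl, 1 mM EDTA, pH 8.0. Run on denaturing 1.2% alkaline agarose (50 mM NaOH, 1 mM EDTA running buffer), then neutralized 1 h in 100 mM Tris, 150 mM NaCl, pH 7.6.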

Where a name gives a salt, the structure may show the parent alone. Active and inactive are the calls of the source. The calls are words filed in the database; no cut-off is given here.

With `COc1cccc2c(=O)c3c(OCC(O)CCl)cc(OCC4CO4)cc3oc12` (centres undefined), the IC50 in the assay on HeLa [1] amounted to 41.7 µM; in the assay with HCT-116 [3], 9.9 µM; with DU-145 [4], 3.9 µM; with MDA-MB-231, 18.9 µM; in the assay on MCF7 [6] it was 69 µM. For the same compound, the inhibition was 65% in assay [2] and 27% in [5].
As for `COc1cccc2c(=O)c3c(O)cc(OCC4(C)CO4)cc3oc12` (centres undefined), the IC50 was above 100 µM in the assay on HeLa [1]; 69.1 µM in the assay on HCT-116 [3]; above 100 µM in the assay with DU-145 [4]; above 100 µM with MDA-MB-231; above 100 µM in the assay with MCF7 [6]. Further, the inhibition was found to be 23% in assay [2] and 3% in [5].
Regarding `COc1cc(OCC(O)CCl)cc2oc3ccccc3c(=O)c12` (centres undefined), the concentration for half-maximal inhibition (IC50) is above 100 µM with HeLa [1]; 21.6 µM in the assay with HCT-116 [3]; 40.1 µM with DU-145 [4]; above 100 µM with MDA-MB-231; above 100 µM with MCF7 [6]. For the same compound, the results for the inhibition in assay [2] and in [5] were 33% and 1%, respectively.
Consider `COc1cccc2c1C(=O)c1c(O)c3c(c(O)c1C2=O)C[C@@](O)(C(=O)CO)C[C@@H]3O[C@H]1C[C@H](N)[C@H](O)[C@H](C)O1` [DOXORUBICIN HYDROCHLORIDE], for which the IC50 with HCT-116 [3] stood at 4 µM; in the assay with DU-145 [4] it was 1.4 µM; in the assay on MDA-MB-231, 4.4 µM.
On to `CC(O)(CCl)COc1cc(O)c2c(=O)c3ccccc3oc2c1` (centres undefined), for which the IC50 in the assay on HeLa [1] is above 100 µM; with HCT-116 [3], 47.1 µM; in the assay with DU-145 [4], above 100 µM; in the assay on MDA-MB-231, above 100 µM; with MCF7 [6], above 100 µM. In addition, the inhibition in assay [2] was 52%; in assay [5], 20%.
In the case of `COc1cccc2c(=O)c3c(OC)cc(OCC4CO4)cc3oc12` (centres undefined), the IC50 in the assay with HeLa [1] amounted to 6.2 µM; with HCT-116 [3], 1.5 µM; in the assay on DU-145 [4], 0.8 µM; in the assay with MDA-MB-231, 3.8 µM; in the assay with MCF7 [6] it was 8 µM. In addition, the values for the inhibition in assay [2] and in assay [5] were 4% and 0%, respectively. Besides, the “Ratio IC50” value in the assay with MCF7 [7], in the assay with HeLa [8], with HCT-116 [9] and in the assay with DU-145 [10] was 2 throughout.
Turning to `COc1cccc2c(=O)c3c(OCC4(C)CO4)cc(OCC4(C)CO4)cc3oc12` (centres undefined), the IC50 in the assay on HeLa [1] is 1.5 µM; with HCT-116 [3] it was 0.8 µM; with DU-145 [4], 0.9 µM; in the assay with MDA-MB-231, 5.1 µM; in the assay with MCF7 [6], 2.5 µM. Further, the inhibition in assay [2] was found to be 48%; in assay [5], 15%. The “Ratio IC50” value with MCF7 [7], with HeLa [8], with HCT-116 [9] and in the assay with DU-145 [10] was 2 in each case. The outcome with Nucleic Acid was Active.
As for `CC[C@@]1(O)C(=O)OCc2c1cc1n(c2=O)Cc2cc3ccccc3nc2-1` [CAMPTOTHECIN], the IC50 in the assay on HeLa [1] came to 1.1 µM; in the assay with HCT-116 [3], 2.3 µM; in the assay with MCF7 [6] it was 14.2 µM.
`COc1cccc2c(=O)c3c(OC)cc(OCC(O)CCl)cc3oc12` (centres undefined): the IC50 turned out to be 59.5 µM with HeLa [1]; 16.4 µM in the assay with HCT-116 [3]; 15.3 µM with DU-145 [4]; 56 µM with MDA-MB-231; 51.7 µM in the assay on MCF7 [6]. Further, the inhibition came out at 83% in [2] and 2% in [5].
For `COc1cccc2c(=O)c3c(OCC4CO4)cc(OCC4CO4)cc3oc12` (centres undefined), the IC50 in the assay on HeLa [1] came to 4.7 µM; with HCT-116 [3], 2 µM; in the assay on DU-145 [4], 2.4 µM; in the assay on MDA-MB-231, 5.4 µM; in the assay on MCF7 [6], 9.9 µM. The inhibition in [2] came out at 71%; in assay [5], 9%. The outcome in the assay on Nucleic Acid was Active.
As for `COc1cccc2c(=O)c3c(O)cc(OCC(C)(O)CCl)cc3oc12` (centres undefined), the IC50 with HeLa [1] came out at 68.2 µM; in the assay on HCT-116 [3] it was 15.8 µM; with DU-145 [4], 7.2 µM; with MDA-MB-231, 15.4 µM; with MCF7 [6], 88.4 µM. The results for the inhibition in assay [2] and in [5] were 85% and 41%, respectively.
As to `COc1cc([C@@H]2c3cc4c(cc3[C@@H](O[C@@H]3O[C@@H]5CO[C@@H](C)O[C@H]5[C@H](O)[C@H]3O)[C@H]3COC(=O)[C@H]23)OCO4)cc(OC)c1O` [ETOPOSIDE], the IC50 worked out at 11.9 µM in the assay on HCT-116 [3], 13.8 µM in the assay with DU-145 [4] and 17.5 µM in the assay on MCF7 [6].
Turning to `CC1(COc2cc(O)c3c(=O)c4ccccc4oc3c2)CO1` (centres undefined), the IC50 in the assay with HeLa [1] was found to be 14.3 µM; with HCT-116 [3] it was 12.1 µM; in the assay with DU-145 [4], 18.9 µM; with MDA-MB-231 it was 41.7 µM; in the assay with MCF7 [6], 15 µM. Besides, the results for the inhibition in assay [2] and in [5] were 25% and 11%, respectively.
In the case of `COc1cc(OCC2CO2)cc2oc3ccccc3c(=O)c12` (centres undefined), the IC50 worked out at 10.5 µM in the assay on HeLa [1]; 6.6 µM in the assay with HCT-116 [3]; 1.5 µM in the assay with DU-145 [4]; 10.9 µM in the assay on MDA-MB-231; 14 µM with MCF7 [6]. Moreover, the inhibition in [2] came out at 51%; in assay [5], 5%.
In the case of `CC1(COc2cc(OCC3(C)CO3)c3c(=O)c4ccccc4oc3c2)CO1` (centres undefined), the IC50 was 15.8 µM with HeLa [1]; 2.6 µM with HCT-116 [3]; 3.9 µM in the assay on DU-145 [4]; 68.2 µM in the assay on MDA-MB-231; 15.2 µM with MCF7 [6]. Moreover, the inhibition stood at 41% in assay [2] and 24% in assay [5]. Moreover, in the assay on Nucleic Acid, the result was Active.
